# Results taken from ChEMBL document CHEMBL3272047, “3-N-Substituted aminomethyl derivatives of rifamycin SV. A convenient method of synthesis, cyclization of certain derivatives, and anticellular and antiviral activities of several derivatives” (J Med Chem, 1977).
# Assays:
# [1] = Cytotoxicity against mouse 3T3-FL cells after 24 to 120 hrs; format: cell-based; conditions: read-out: MNTD>75
# How it was run: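 Uninfected 3T3 cells exposed to drug (0.25% Me2SO final, matched controls); triplicate plates counted at 24, 48, 96 and 120 h to build growth curves. Highest nontoxic level defined as logarithmic growth rate ≥75% of untreated and total growth after 5 days ≥75% of control.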
# [2] = tested on: Moloney murine sarcoma virus; test: Antiviral activity against Moloney murine sarcoma virus infected in mouse 3T3-FL cells assessed as inhibition of cellular focal transformation at highest nontoxic concentration after 5 days by microscopic analysis relative to control; format: functional
# How it was run: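 3T3FL cells seeded 1×10^5/dish in McCoy's 5A with 10% fetal calf serum, incubated overnight, primed with 25 µg/mL DEAE-dextran 20 min at room temperature, infected with ~100 FFU Moloney MSV (1 h adsorption, 37 °C); drug medium (0.25% Me2SO final) added, 5 days 37 °C without medium change; foci counted microscopically versus parallel control cultures.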
SMILES,MNTC [1] [nM],inhibition (INH) [2] [%]
CNCc1c2c(O)c3c(O)c(C)c4c(c3c1O)C(=O)[C@@](C)(O/C=C/[C@H](OC)[C@@H](C)[C@@H](OC(C)=O)[C@H](C)[C@H](O)[C@H](C)[C@@H](O)[C@@H](C)/C=C/C=C(/C)C(=O)N2)O4,1400,14
CCCNCc1c2c(O)c3c(O)c(C)c4c(c3c1O)C(=O)[C@@](C)(O/C=C/[C@H](OC)[C@@H](C)[C@@H](OC(C)=O)[C@H](C)[C@H](O)[C@H](C)[C@@H](O)[C@@H](C)/C=C/C=C(/C)C(=O)N2)O4,1300,10
CO[C@H]1/C=C/O[C@@]2(C)Oc3c(C)c(O)c4c(O)c(c(CN)c(O)c4c3C2=O)NC(=O)/C(C)=C\C=C\[C@H](C)[C@H](O)[C@@H](C)[C@@H](O)[C@@H](C)[C@H](OC(C)=O)[C@@H]1C,1400,0
CO[C@H]1/C=C/O[C@@]2(C)Oc3c(C)c(O)c4c(O)c5c(c(O)c4c3C2=O)CN(C)C(=N5)/C(C)=C\C=C\[C@H](C)[C@H](O)[C@@H](C)[C@@H](O)[C@@H](C)[C@H](OC(C)=O)[C@@H]1C,1400,0
CO[C@H]1/C=C/O[C@@]2(C)Oc3c(C)c(O)c4c(O)c5c(c(O)c4c3C2=O)CNC(=N5)/C(C)=C\C=C\[C@H](C)[C@H](O)[C@@H](C)[C@@H](O)[C@@H](C)[C@H](OC(C)=O)[C@@H]1C,1400,26
